From ChEMBL document CHEMBL4706684, “Discovering High Potent Hsp90 Inhibitors as Antinasopharyngeal Carcinoma Agents through Fragment Assembling Approach” (J Med Chem, 2021)
The source made the active and inactive calls. No cut-off for these calls is given here.

Assays:
[1] = molecular target: T1, Heat shock protein HSP 90-alpha (Homo sapiens, UniProt P07900); assay: Potency index, ratio of IC50 for 17-AAG to IC50 for inhibition of HSP90-alpha (unknown origin) expressed in Escherichia coli BL21 assessed as reduction in ATPase activity in presence of PEP, NADH and ATP by pyruvate kinase/lactic dehydrogenase based coupled enzyme assay
In short: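 The reaction was started with 2 μM Hsp90 at 37 °C and followed as the decrease in absorbance at 340 nm. Compounds were added to the reaction mixture, with 17-AAG as reference.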

CNE-2 [2] = assay: Induction of apoptosis in human CNE-2 cells assessed as viable cells level at 500 nM incubated for 12 hrs by Annexin-V/FITC staining based FACS analysis (reference value: 96.7%); assay type: cell-based; conditions: read-out: Activity
In short: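 CNE2 cells (RPMI 1640 with 10% FBS) were seeded at 5 × 10⁴ cells per well. After 24 h they were treated with compound in 0.05% DMSO for 12 h. Cells were then washed twice with PBS, pelleted, and stained in binding buffer with Annexin V-FITC and PI for flow cytometry.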

[3] = molecular target: T1, Heat shock protein HSP 90-alpha; assay: Binding affinity to HSP90-alpha (unknown origin) expressed in Escherichia coli BL21 by SPR assay
CNE-2 [4] = assay: Induction of apoptosis in human CNE-2 cells assessed as necrosis cells level at 50 nM incubated for 12 hrs by Annexin-V/FITC staining based FACS analysis (reference value: 1.45%); assay type: cell-based; conditions: cne-2, 12 h, 0.05 µM
[5] = molecular target: T1, Heat shock protein HSP 90-alpha; assay: Inhibition of HSP90-alpha in human CNE-2 cells assessed as reduction in PKB protein levels at 20 to 500 nM incubated for 24 hrs by immunoblot analysis; assay type: cell-based; conditions: dose 20-500 nM
In short: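 CNE2 cells (RPMI 1640, 10% FBS, 37 °C, 5% CO₂) were incubated with inhibitor for 24 h, then lysed in RIPA buffer on ice for 30 min. Lysates were run on 8–12% SDS-PAGE and transferred to PVDF. Membranes were blocked with 5% milk and probed with primary antibodies overnight, then HRP secondaries. Detection was by chemiluminescence with actin as loading control.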

CNE-2 [6] = assay: Induction of apoptosis in human CNE-2 cells overexpressing HSP90 assessed as late apoptosis cells level at 70 nM incubated for 12 hrs by Annexin-V/FITC staining based FACS analysis (reference value: 2.18%); assay type: cell-based; conditions: cne-2, 12 h, 0.07 µM

Q: How did the Ratio IC50 [1] turn out when `CC(C)(C)c1ccc(Cn2cc(-c3cc(O)c(O)c(O)c3)nn2)cc1` was run?
A: 5

Q: And the viability at 0.5 µM (CNE-2 [2])?
A: 32%

Q: And the Kd [3]?
A: 63 nM

Q: What about the Activity (CNE-2 [4]) of the same molecule?
A: 0.37%

Q: What about the inhibition [5] of the same molecule?
A: Active

Q: And the Activity (CNE-2 [6])?
A: 1.28%
